Measurements from ChEMBL document CHEMBL1828538, “Synthesis and pharmacological evaluation of indole-based sigma receptor ligands” (Eur J Med Chem, 2011).
Activity calls are given as the source filed them. The calls are words filed in the database; no cut-off is given here.

Legend:
[1] = Displacement of radioligand from muscarinic receptor assessed as 50% receptor inhibition at 10^-5 M
In short: (§1)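 Part of a contracted (NovaScreen) panel of 64 radioligand/enzyme assays, with the test compound run at 10⁻⁵ M and 10⁻⁷ M. Each assay was scored by whether radioligand displacement exceeded 50% at each concentration.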

[2] = target: T1, Muscarinic acetylcholine receptor M2 (Homo sapiens) (UniProt P08172); test: Displacement of radioligand from muscarinic M2 receptor assessed as 50% receptor inhibition at 10^-5 M; in short: as §1
T1 sequence (whole entry): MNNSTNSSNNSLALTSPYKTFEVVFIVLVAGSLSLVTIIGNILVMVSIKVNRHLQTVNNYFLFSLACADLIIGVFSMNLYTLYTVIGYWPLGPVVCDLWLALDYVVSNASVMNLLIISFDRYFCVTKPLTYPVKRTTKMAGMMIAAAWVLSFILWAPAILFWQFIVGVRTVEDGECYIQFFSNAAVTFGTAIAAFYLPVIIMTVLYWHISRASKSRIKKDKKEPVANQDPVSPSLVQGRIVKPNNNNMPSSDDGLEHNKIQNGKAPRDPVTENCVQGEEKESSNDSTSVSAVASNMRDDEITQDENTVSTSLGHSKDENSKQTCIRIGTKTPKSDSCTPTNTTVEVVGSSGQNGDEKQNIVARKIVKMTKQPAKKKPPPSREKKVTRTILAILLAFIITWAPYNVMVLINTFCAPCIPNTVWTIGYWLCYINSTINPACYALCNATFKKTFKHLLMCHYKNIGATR

[3] = target: T2, Muscarinic acetylcholine receptor M1 (Homo sapiens) (UniProt P11229); test: Displacement of radioligand from muscarinic M1 receptor assessed as 50% receptor inhibition at 10^-7 M; in short: as §1
T2 sequence (whole entry): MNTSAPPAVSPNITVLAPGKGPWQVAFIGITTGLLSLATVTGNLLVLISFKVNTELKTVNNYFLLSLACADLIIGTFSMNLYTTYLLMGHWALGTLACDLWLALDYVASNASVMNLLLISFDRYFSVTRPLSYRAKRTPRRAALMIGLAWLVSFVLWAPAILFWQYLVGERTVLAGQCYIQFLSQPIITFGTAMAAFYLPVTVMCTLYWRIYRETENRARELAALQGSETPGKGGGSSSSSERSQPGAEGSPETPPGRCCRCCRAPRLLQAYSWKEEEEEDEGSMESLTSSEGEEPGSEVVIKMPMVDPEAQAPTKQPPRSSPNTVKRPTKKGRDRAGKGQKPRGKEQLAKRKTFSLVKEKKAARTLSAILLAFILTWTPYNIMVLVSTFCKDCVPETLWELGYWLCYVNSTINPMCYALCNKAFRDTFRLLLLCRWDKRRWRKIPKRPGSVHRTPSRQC

[4] = target: T3, 5-hydroxytryptamine receptor 1A (Homo sapiens, UniProt P08908); test: Displacement of [3H]8-OH-DPAT from human 5HT1A receptor expressed in HEK cells; format: cell-based, HEK293
T3 sequence (P08908 whole entry): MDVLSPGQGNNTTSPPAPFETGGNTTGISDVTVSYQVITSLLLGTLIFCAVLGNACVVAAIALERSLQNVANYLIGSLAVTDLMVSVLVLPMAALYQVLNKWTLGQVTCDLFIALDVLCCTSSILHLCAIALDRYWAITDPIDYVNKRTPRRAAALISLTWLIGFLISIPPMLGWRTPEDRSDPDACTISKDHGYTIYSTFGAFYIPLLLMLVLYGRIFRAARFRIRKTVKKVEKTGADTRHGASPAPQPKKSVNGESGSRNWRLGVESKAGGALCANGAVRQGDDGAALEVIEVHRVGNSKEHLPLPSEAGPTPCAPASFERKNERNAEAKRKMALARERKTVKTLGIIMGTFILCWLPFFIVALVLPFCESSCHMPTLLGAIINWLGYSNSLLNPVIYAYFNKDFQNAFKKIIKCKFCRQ
In short: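 Assay used HEK-h5-HT1A cells with 0.5 nM [3H]8-OH-DPAT, and nonspecific binding defined by 1 μM dihydroergotamine. Ki came from standard competition conditions, as mean ± SEM of replicate assays.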

[5] = target: T4, Glycine receptor subunit alpha-1 (Homo sapiens) (UniProt P23415); test: Displacement of radioligand from strychnine sensitive glycine receptor assessed as 50% receptor inhibition at 10^-7 M; in short: as §1
T4 sequence (whole entry): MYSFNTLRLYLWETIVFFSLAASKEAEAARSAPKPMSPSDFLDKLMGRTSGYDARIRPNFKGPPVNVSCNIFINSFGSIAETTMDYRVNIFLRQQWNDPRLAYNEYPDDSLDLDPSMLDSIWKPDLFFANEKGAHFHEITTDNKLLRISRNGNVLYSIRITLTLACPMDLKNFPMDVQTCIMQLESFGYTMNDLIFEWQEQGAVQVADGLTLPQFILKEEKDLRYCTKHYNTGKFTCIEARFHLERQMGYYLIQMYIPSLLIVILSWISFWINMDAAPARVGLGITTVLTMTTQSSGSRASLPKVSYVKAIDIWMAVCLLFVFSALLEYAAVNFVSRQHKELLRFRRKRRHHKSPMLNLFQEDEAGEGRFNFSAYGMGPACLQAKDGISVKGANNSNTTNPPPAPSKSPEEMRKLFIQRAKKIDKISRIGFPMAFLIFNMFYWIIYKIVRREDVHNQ

[6] = target: Sodium-dependent dopamine transporter (Homo sapiens, UniProt Q01959); test: Displacement of [125I]RTI-55 from human DAT expressed in HEK293 cells; format: cell-based
In short: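 Nonspecific binding was defined with 5 μM mazindol. Ki was determined under standard conditions and reported as mean ± SEM of replicate assays. A value >10000 nM means less than 30% radioligand displacement at that concentration.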

[7] = Displacement of radioligand from muscarinic receptor assessed as 50% receptor inhibition at 10^-7 M; in short: as §1
D(3) dopamine receptor = D(3) dopamine receptor (Homo sapiens, UniProt P35462); test: Displacement of [3H]YM-09151-2 from human D3 receptor expressed in CHO cells; format: cell-based
In short: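 CHOp-D2 or CHOp-D3 cells were labelled with 0.2–0.5 nM [3H]YM-09151-2, and nonspecific binding was set with 1 μM chlorpromazine. Ki was from standard competition conditions, as mean ± SEM of replicate assays.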

[8] = Displacement of radioligand from adrenergic beta1 receptor assessed as 50% receptor inhibition at 10^-7 M; in short: as §1
[9] = target: T4, Glycine receptor subunit alpha-1 (Homo sapiens); test: Displacement of radioligand from strychnine sensitive glycine receptor assessed as 50% receptor inhibition at 10^-5 M; in short: as §1
[10] = target: T1, Muscarinic acetylcholine receptor M2 (Homo sapiens); test: Displacement of radioligand from muscarinic M2 receptor assessed as 50% receptor inhibition at 10^-7 M; in short: as §1
D(1A) dopamine receptor = D(1A) dopamine receptor (Homo sapiens, UniProt P21728); test: Displacement of [3H]SCH-23390 from human D1 receptor in cell-based assay
In short: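 LhD1 cells were labelled with 0.18 nM [3H]SCH-23390, with 1 μM SCH-23390 for nonspecific binding. Ki was from standard assay conditions, as mean ± SEM of replicates. A value >10000 nM denotes under 30% displacement at that concentration.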

[11] = Displacement of radioligand from adrenergic beta1 receptor assessed as 50% receptor inhibition at 10^-5 M; in short: as §1
[12] = Displacement of radioligand from dopamine D4.2 receptor assessed as 50% receptor inhibition at 10^-7 M; in short: as §1

D(3) dopamine receptor, sequence (P35462 whole entry): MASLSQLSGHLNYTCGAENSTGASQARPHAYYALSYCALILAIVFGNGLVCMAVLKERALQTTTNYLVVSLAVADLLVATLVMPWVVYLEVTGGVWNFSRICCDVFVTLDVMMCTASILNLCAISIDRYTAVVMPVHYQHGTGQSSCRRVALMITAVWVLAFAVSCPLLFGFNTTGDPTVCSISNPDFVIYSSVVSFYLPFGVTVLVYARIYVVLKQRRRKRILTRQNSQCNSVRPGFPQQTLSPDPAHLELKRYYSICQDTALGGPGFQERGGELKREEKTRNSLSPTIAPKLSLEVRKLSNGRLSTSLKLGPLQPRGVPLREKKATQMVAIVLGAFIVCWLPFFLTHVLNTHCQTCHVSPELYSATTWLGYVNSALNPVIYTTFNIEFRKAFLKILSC
D(1A) dopamine receptor, sequence (P21728 whole entry): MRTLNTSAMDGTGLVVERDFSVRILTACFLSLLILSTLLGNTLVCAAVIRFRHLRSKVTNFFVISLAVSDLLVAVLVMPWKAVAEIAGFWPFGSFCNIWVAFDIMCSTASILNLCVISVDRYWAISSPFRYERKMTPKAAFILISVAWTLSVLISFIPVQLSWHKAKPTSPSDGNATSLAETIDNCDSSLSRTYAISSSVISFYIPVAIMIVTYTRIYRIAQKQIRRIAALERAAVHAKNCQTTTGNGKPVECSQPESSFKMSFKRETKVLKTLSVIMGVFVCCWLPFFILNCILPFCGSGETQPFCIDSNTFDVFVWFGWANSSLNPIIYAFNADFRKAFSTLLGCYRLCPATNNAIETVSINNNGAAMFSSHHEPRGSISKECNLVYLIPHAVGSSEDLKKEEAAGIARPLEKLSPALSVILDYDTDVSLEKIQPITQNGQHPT
Sodium-dependent dopamine transporter, sequence (Q01959 whole entry): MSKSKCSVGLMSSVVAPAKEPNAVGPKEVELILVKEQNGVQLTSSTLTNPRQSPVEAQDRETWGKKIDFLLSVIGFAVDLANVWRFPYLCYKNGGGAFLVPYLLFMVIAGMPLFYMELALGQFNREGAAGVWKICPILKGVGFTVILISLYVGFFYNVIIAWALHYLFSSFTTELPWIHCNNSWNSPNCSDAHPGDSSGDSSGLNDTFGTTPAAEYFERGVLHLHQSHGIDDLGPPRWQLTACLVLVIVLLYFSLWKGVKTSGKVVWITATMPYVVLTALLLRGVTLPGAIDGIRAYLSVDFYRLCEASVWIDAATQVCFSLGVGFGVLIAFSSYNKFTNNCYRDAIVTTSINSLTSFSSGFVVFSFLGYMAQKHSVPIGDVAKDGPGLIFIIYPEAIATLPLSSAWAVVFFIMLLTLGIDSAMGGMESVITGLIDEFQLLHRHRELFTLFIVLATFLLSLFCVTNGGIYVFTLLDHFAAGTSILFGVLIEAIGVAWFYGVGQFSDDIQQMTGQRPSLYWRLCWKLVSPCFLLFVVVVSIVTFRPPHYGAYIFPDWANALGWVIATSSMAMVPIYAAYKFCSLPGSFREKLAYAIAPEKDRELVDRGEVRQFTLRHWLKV

Question: What does the source list for `COc1cc2c(cc1OC)CN(CCCCn1cc(-c3ccc(F)cc3)c3ccccc31)CC2`?
Answer: inhibition [1]: Active; inhibition [2]: Active; inhibition [3]: inactive; Ki [4]: 1510 nM; inhibition [5]: Active; Ki [6]: 5000 nM; inhibition [7]: inactive; Ki (D(3) dopamine receptor): 544 nM; inhibition [8]: inactive; inhibition [9]: Active; inhibition [10]: inactive; Ki (D(1A) dopamine receptor): > 10000 nM; inhibition [11]: Active; inhibition [12]: inactive
